Screening results from PubChem.
Rev-erbA mod: modulators of Rev-erb alpha DNA binding, primary screen, biochemical, FITC-DNA, fluorescence polarization, uHTS. AID 1259318, 2017. Rev-erbα–FITC-DNA binding, 90 min. hit rate 0.79% among 370,000. activity, % at 10 µM. Nuclear receptor subfamily 1 group D member 1 (Homo sapiens), P20393;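 active = activity above about 14%, limit read from the data; passing the limit was not always enough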
NR2E3 ag-1: inhibitors of NR2E3-RetCOR corepressor binding, primary screen, NR2E3 agonist project, biochemical, TR-FRET, GST-NR2E3, biotin-RetCOR; Photoreceptor-specific nuclear receptor (Homo sapiens), Q9Y5X4; 1536-well; inhibition of corepressor binding, % at 4.78 µM; hit rate 0.12% among 320,000;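 active = percent inhibition above the cutoff of mean plus 3 SD of all tested compounds, set per screening campaign, cut at about 20% in these data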
Target sequence (Q9Y5X4 whole entry, looked up): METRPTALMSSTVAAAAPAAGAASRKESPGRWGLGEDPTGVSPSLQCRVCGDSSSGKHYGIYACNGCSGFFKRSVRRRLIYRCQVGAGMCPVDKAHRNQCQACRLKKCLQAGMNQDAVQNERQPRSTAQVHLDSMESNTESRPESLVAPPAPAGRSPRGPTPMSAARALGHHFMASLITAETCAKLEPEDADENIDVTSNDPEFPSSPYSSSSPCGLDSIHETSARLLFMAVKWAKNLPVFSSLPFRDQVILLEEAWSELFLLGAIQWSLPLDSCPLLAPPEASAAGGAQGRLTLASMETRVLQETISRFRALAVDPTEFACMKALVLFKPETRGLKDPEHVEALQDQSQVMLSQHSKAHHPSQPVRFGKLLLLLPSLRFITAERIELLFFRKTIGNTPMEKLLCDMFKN
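System: GST-tagged NR2E3 plus biotinylated RetCOR corepressor; Amount: 1.35 nM GST-tagged NR2E3 final; Dosing: single nominal compound dose of 4.8 µM; Schedule: 5 h incubation at 4 °C; Technique: TR-FRET with europium anti-GST and streptavidin-D2, 340 nm excitation; Controls: biotin wells as high control, 0.6% DMSO wells as low control.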
NR2E3 ag-2: NR2E3 agonists in two-hybrid cells, primary screen, cell-based, luminescence, CHO-S, Gal4-NCOR/VP16-NR2E3; Photoreceptor-specific nuclear receptor (Homo sapiens), Q9Y5X4; luciferase; inhibition of corepressor binding, % at 3.98 µM; hit rate 0.35% among 360,000; AID 602229, 2012;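 active = inhibition above the mean of all tested compounds plus 3 SD, cut at about 70% in these data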;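 also: higher means lower luciferase signal from less NR2E3 corepressor binding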
PG9 Ab binder: binders of HIV-1 gp120 antibody PG9, primary screen, biochemical, TR-FRET. HIV-1 gp120 / PG9 antibody interaction. TR-FRET gp120-PG9 antibody binding. inhibition, % at 6.7 µM. hit rate 0.43% among 360,000. AID 624416, 2012; in the data active = inhibition above about 8.5%
PG9 binder conf: binders of anti-gp120 antibody PG9, confirmation, biochemical, TR-FRET; shares compounds with PG9 Ab binder; hit rate 90% among 1,500; inhibition, % at 6.7 µM; TR-FRET PG9 antibody binding; in the data active = inhibition above about 9%
PGV04 counter: binders of control antibody PGV04, counter-screen for PG9 antibody binder project, biochemical, TR-FRET, distinct HIV envelope site. shares compounds with PG9 Ab binder. inhibition, % at 6.7 µM. TR-FRET PGV04 antibody-gp120 binding. AID 651604, 2012. hit rate 95% among 1,500; in the data active = inhibition above about 9.5%
PG9 binder DR: small-molecule binders of antibody PG9, dose response, biochemical, TR-FRET, HIV-1 gp120 antibody. AID 651848, 2012. IC50, µM. 95 tested, under 10 active. shares compounds with PG9 Ab binder. TR-FRET PG9 antibody-gp120 binding inhibition; in the data active = IC50 below about 10 µM
PGV04 DR counter: binders of control antibody PGV04, dose response, counter-screen for PG9 antibody binder project, biochemical, TR-FRET, distinct HIV envelope site; shares compounds with PG9 Ab binder; TR-FRET binding to control antibody PGV04; IC50, µM; hit rate 20% among 95; AID 651937, 2012
PG126 binding DR: binders of control antibody PG126, dose response, counter-screen for PG9 antibody binder project, biochemical, TR-FRET, distinct HIV envelope site. TR-FRET binding to antibody PG126, counterscreen. AID 651939, 2012. hit rate 20% among 95. IC50, µM. shares compounds with PG9 Ab binder
Rev-erbA confirm: modulators of Rev-erb alpha DNA binding, confirmation, biochemical, FITC-DNA, fluorescence polarization, single point | shares compounds with Rev-erbA mod | 90 min | activation, % at 25 µM | hit rate 61% among 3,000 | AID 1259319, 2017;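 active = activation at or above a set limit, or at least 3 SD above the negative control mean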
RORg DNA counter: modulation of RORgamma DNA binding, dose response, counter-screen for Rev-erb alpha modulator project, biochemical, fluorescence polarization, FITC-DNA | IC50, µM | shares compounds with Rev-erbA mod | purified RORgamma protein-FITC-DNA binding | hit rate 8% among 910;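 active = Compounds whose fitted half-maximal concentration for disrupting protein-DNA binding is below 10 micromolar; the record names Rev-erb in its text, so the target is in doubt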
Of the large screens only hits and unclear results are named; the others gave an inactive call (follow-up assays come after a bar, where shown). Shown are actives, neighbours in structure and some others; about 1.4% of the full set was active somewhere. Rule as the data show it, unless noted: active = IC50 below about 9 µM; inactive = the rest.

COc1ccc(NC(=O)CSc2nc(C)c3c(c2C#N)CCCC3)cc1	none
COc1ccc(-c2c(Sc3ccccc3)c3cc(-c4ccc5c(c4)OCO5)ccc3n2C)cc1	Rev-erbA mod 20, PG9 Ab binder 37 (no result: NR2E3 ag-1) | PG9 binder conf 88 | PGV04 counter 57 | PG9 binder DR 2.9 | PGV04 DR counter 2.1 | PG126 binding DR 2.1 | Rev-erbA confirm inactive
O=C(OC12CCCN(C1)/C(=C/c1ccccc1)C2)c1ccc(Cl)cc1 (stereo not drawn)	none (no result: NR2E3 ag-1, NR2E3 ag-2, PG9 Ab binder)
CCSc1nsc(NC(=O)Nc2ccccc2F)n1	none
Cc1cccc(Oc2nc(-c3ccccn3)nc3ccccc23)c1	none
Cc1cccc(NC(=O)C2CCCN(S(=O)(=O)c3cccc4nsnc34)C2)c1 (stereo not drawn)	Rev-erbA mod 155, PG9 Ab binder 65 | PG9 binder conf 64 | PGV04 counter 58 | PG9 binder DR 4.3 | PGV04 DR counter 3.9 | PG126 binding DR 4.3 | Rev-erbA confirm 79 | RORg DNA counter inactive
O=C(Nc1nc2cc3c(cc2s1)OCCO3)c1ccc([N+](=O)[O-])o1	none
CCCN(CC(=O)Nc1ccccc1C)C(=O)C1CCN(S(=O)(=O)c2ccc(C)c(C)c2)CC1	none (no result: NR2E3 ag-1)
Cc1ccccc1OCC(=O)Nc1ccc2c(c1)C(=O)c1ccccc1C2=O	Rev-erbA mod 273, PG9 Ab binder 25 | PG9 binder conf 73 | PGV04 counter 91 | Rev-erbA confirm 221 | RORg DNA counter 6.9
O=[N+]([O-])c1ccc(N2CCN(Cc3ccccc3)CC2)s1	none
Cc1ccc(Cn2cc(CN(C)C3CN(Cc4cn(Cc5ccc(C)cc5)nn4)S(=O)(=O)C3)nn2)cc1 (stereo not drawn)	none (no result: NR2E3 ag-1)
N#Cc1c(-c2ccc(F)cc2)cc(-c2ccccc2)nc1SCC(=O)NCC(=O)O	none
CC(=O)Nc1nnc(SCC(=O)c2ccc3c(c2)Cc2ccccc2-3)s1	Rev-erbA mod 55, PG9 Ab binder 10 | PG9 binder conf 21 | PGV04 counter 49 | Rev-erbA confirm 18
CCOC(=O)c1cc2sc(C)cc2n1CC(=O)NCc1ccc(F)cc1	Rev-erbA mod 27, PG9 Ab binder 59 | PG9 binder conf 49 | PGV04 counter 75 | Rev-erbA confirm inactive
Cc1ccc(SCC(=O)Nc2cc(C)on2)cc1	none
CCOC(=O)c1ccc(NC(=O)c2n[nH]c(=O)c3ccccc23)cc1	none
CCc1nc(SCC(=O)NCc2ccco2)c2c3c(sc2n1)CCCC3	Rev-erbA mod 46, PG9 Ab binder 57 | PG9 binder conf 42 | PGV04 counter 64 | Rev-erbA confirm 55 | RORg DNA counter inactive
Cn1c(SCC(=O)Nc2ccccc2)nc2c([nH]c3ccccc32)c1=O	Rev-erbA mod 21, PG9 Ab binder 8.8 | PG9 binder conf inactive | PGV04 counter 14 | Rev-erbA confirm 16
Cc1nc(SCC(=O)Nc2ccc(F)cc2)c(C#N)c(C)c1CC(=O)c1ccc(Br)cc1	Rev-erbA mod 70, PG9 Ab binder 8.7 | PG9 binder conf 26 | PGV04 counter 35 | Rev-erbA confirm inactive
Cc1ccc(CN2CCCCC(NC(=O)c3ccc(C)cc3)C2=O)cc1 (stereo not drawn)	none (no result: NR2E3 ag-1, NR2E3 ag-2, PG9 Ab binder)
CC(C)C(NC(=O)OCc1ccccc1)C(=O)NC(Cc1c[nH]c2ccccc12)C(=O)O (stereo not drawn)	none (no result: NR2E3 ag-1)
Cc1ccc(S(=O)(=O)Nc2ccccc2O)cc1	none (no result: NR2E3 ag-1, NR2E3 ag-2)
CC(=O)Nc1nnc(SCC(=O)NC2CC2)s1	none
CCOc1ccc(CC(=O)Nc2sc(Cc3ccccc3)cc2C(N)=O)cc1OCC	Rev-erbA mod 69, PG9 Ab binder 55 | PG9 binder conf 14 | PGV04 counter 21 | Rev-erbA confirm 43 | RORg DNA counter 2.5
COC(=O)[C@]12CCCCC=C1N(Cc1ccc(OC)cc1)C(=O)[C@@H]2CC(=O)N1CCN(C(=O)C2CC2)CC1	none (no result: NR2E3 ag-1, NR2E3 ag-2, PG9 Ab binder)
O=C(CCCCCn1c(=S)[nH]c2ccc(N3CCOCC3)cc2c1=O)NCc1ccc(Cl)cc1	Rev-erbA mod 18, PG9 Ab binder 21 | PG9 binder conf 16 | PGV04 counter 25 | Rev-erbA confirm inactive
CCOc1ccc2nc(SCC(=O)N3c4ccccc4Sc4ccccc43)sc2c1	none
CCCCCCCCN1C(=O)[C@@H](CC(=O)NCCCN2CCCC2=O)C[C@@]2(C(=O)OC)C1=C[C@H](COCc1ccccc1)O[C@@H]2C	none (no result: NR2E3 ag-1, NR2E3 ag-2, PG9 Ab binder)
N#Cc1c(N)nc(N2CCCC2)c(C#N)c1-c1ccc(Cl)cc1	Rev-erbA mod 146, PG9 Ab binder 25 | PG9 binder conf 19 | PGV04 counter 28 | Rev-erbA confirm 106 | RORg DNA counter inactive
COc1ccc(NC(=O)CSc2nc(N)c3cc4c(nc3n2)CCCC4)cc1	none
O=C(Cn1cnc2c(oc3nc4c(cc32)CCCC4)c1=O)Nc1cccc(Cl)c1	Rev-erbA mod 57, PG9 Ab binder 9.1 | PG9 binder conf 26 | PGV04 counter 25 | PG9 binder DR inactive | PGV04 DR counter inactive | PG126 binding DR inactive | Rev-erbA confirm inactive
CC(C)c1ccc(-c2cc(C(=O)N3CCOCC3)c3cc(Br)ccc3n2)cc1	Rev-erbA mod 63, PG9 Ab binder 17 | PG9 binder conf 30 | PGV04 counter 36 | Rev-erbA confirm 28
COC(=O)[C@H](C(C)C)N(CCCc1cn(Cc2ccccc2)nn1)S(=O)(=O)c1ccccc1Br	none (no result: NR2E3 ag-1, NR2E3 ag-2, PG9 Ab binder)
